Data: ChEMBL document CHEMBL1122764, “Synthesis and antidepressant activity of 4-aryltetrahydrothieno[2,3-c]pyridine derivatives” (J Med Chem, 1984)

How the values were obtained:
[1] = organism: Mus musculus; assay: Anti-tetrabenazine (TBZ) activity, ability to prevent TBZ-induced ptosis in mice; format: functional
Summary of the method: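 Mice; compound given by an unstated route some hours before tetrabenazine (the time is truncated). Five animals per dose, with at least three to five doses. Ptosis scored 75-120 min after tetrabenazine injection on the Rubin scale (eyes closed = 100).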

[2] = organism: Rattus norvegicus; assay: cells; format: functional, organism-based, Synaptosomes; settings: Brain, 3 h
[3] = organism: Rattus norvegicus; assay: In vitro inhibition of norepinephrine uptake in rat brain synaptosomes using [3H]NE; format: functional, organism-based

Structure (SMILES)	IC50 [2]	IC50 [3]	ED50 [1]
CCc1cc2c(s1)CN(CC)CC2c1ccc(C)cc1.Cl (configuration not stated)	1800 nM	270 nM	> 40 mg/kg
CN1Cc2sc(Cl)cc2C(c2ccc(Cl)cc2)C1.Cl (configuration not stated)	5400 nM	1600 nM	2.2 mg/kg
Cc1cc2c(s1)CN(C)CC2c1ccc(O)cc1.Cl (configuration not stated)	460 nM	250 nM	10 mg/kg
CN1Cc2sc(C(C)(C)C)cc2C(c2ccc(Br)cc2)C1.Cl (configuration not stated)	5700 nM	1740 nM	7 mg/kg
Cc1sc2c(c1Br)C(c1ccc(Br)cc1)CN(C)C2.Cl (configuration not stated)	> 10000 nM	7800 nM	> 40 mg/kg
Cc1cc2c(s1)CN(C)CC2c1c(Cl)cccc1Cl.Cl (configuration not stated)	> 10000 nM	> 10000 nM	> 40 mg/kg
CN1Cc2c(N)cccc2C(c2ccccc2)C1 (configuration not stated) [NOMIFENSINE]			1.7 mg/kg
CN1Cc2sc(N)cc2C(c2ccc(Cl)cc2)C1 (configuration not stated)	210 nM	180 nM	> 40 mg/kg
CN1Cc2sc([N+](=O)[O-])cc2C(c2ccc(Br)cc2)C1.Cl (configuration not stated)	2450 nM	450 nM	3.6 mg/kg
CC(=O)Nc1cc2c(s1)CN(C)CC2c1ccc(Cl)cc1.Cl (configuration not stated)	600 nM	570 nM	35 mg/kg
COc1ccc(C2CN(C)Cc3sc(C)cc32)cc1.Cl (configuration not stated)	500 nM	400 nM	7.1 mg/kg
Cc1cc2c(s1)CNCC2c1ccc(Br)cc1.Cl (configuration not stated)	1800 nM	760 nM	> 40 mg/kg
Cc1ccc(C2CN(C)Cc3sc(Br)cc32)cc1.Cl (configuration not stated)	9000 nM	640 nM	7.4 mg/kg
CN1Cc2sccc2C(c2ccc(Cl)cc2Cl)C1.Cl (configuration not stated)	3000 nM	> 10000 nM	> 40 mg/kg
Cc1ccc(C2CN(C)Cc3sc(Cl)cc32)cc1.Cl (configuration not stated)	> 10000 nM	900 nM	5.9 mg/kg
CN1Cc2sc(N)cc2C(c2ccc(Br)cc2)C1 (configuration not stated)	90 nM	130 nM	7.4 mg/kg
Cc1cc2c(s1)CN(C)CC2c1ccc(Br)cc1.Cl (configuration not stated)	540 nM	500 nM	2.6 mg/kg
CN1Cc2sc([N+](=O)[O-])cc2C(c2ccc(Cl)cc2)C1 (configuration not stated)	3350 nM	800 nM	> 40 mg/kg
Cc1cc2c(s1)CN(C)CC2(C)c1ccc(Br)cc1 (configuration not stated)	3100 nM	3400 nM	40 mg/kg
CN1Cc2sc(Br)cc2C(c2ccc(Br)cc2)C1 (configuration not stated)	4100 nM	1600 nM	0.8 mg/kg
COc1ccc(C2CN(C)Cc3sccc32)cc1OC.Cl (configuration not stated)	300 nM	> 10000 nM	> 40 mg/kg
CN1Cc2sc(Cl)cc2C(c2ccc(Br)cc2)C1.Cl (configuration not stated)	3500 nM	1000 nM	6.5 mg/kg
Oc1cccc(C2CNCc3sc(Cl)cc32)c1 (configuration not stated)	> 10000 nM	3200 nM	> 40 mg/kg
Cc1cc2c(s1)CN(C)CC2c1ccc(Cl)cc1.Cl (configuration not stated)	3550 nM	190 nM	> 40 mg/kg
Cc1cc2c(s1)CN(C)CC2c1cccc(C(F)(F)F)c1.Cl (configuration not stated)	> 10000 nM	3400 nM	> 40 mg/kg
Cl.Clc1cc2c(s1)CNCC2c1ccc(Br)cc1 (configuration not stated)	> 10000 nM	3600 nM	> 40 mg/kg

More lines, main results first:

IC50 [2]	IC50 [3]	Structure (SMILES)	ED50 [1]
> 10000 nM	> 10000 nM	CCC1(c2ccc(Br)cc2)CN(C)Cc2sc(C)cc21 (configuration not stated)	> 40 mg/kg
230 nM	5000 nM	CN(C)CCCN1c2ccccc2CCc2ccccc21 [IMIPRAMINE]	2.3 mg/kg
2050 nM	7800 nM	Cc1cc2c(s1)CN(C)CC2c1ccc(C(F)(F)F)cc1.Cl (configuration not stated)	> 40 mg/kg
> 10000 nM	1400 nM	CN1Cc2sc(Cl)cc2C(c2ccccc2)C1.Cl (configuration not stated)	> 40 mg/kg
860 nM	990 nM	CCCc1cc2c(s1)CN(C)CC2c1ccc(Br)cc1.Cl (configuration not stated)	40 mg/kg
> 10000 nM	2300 nM	CN1Cc2sc(Br)cc2C(c2ccccc2)C1.Cl (configuration not stated)	6 mg/kg
200 nM	370 nM	COCc1cc2c(s1)CN(C)CC2c1ccc(Br)cc1 (configuration not stated)	1.7 mg/kg
8000 nM	560 nM	Cc1cc2c(s1)CN(C)CC2c1ccccc1.Cl (configuration not stated)	8.4 mg/kg
1200 nM	50 nM	Cc1ccc(C2CN(C)Cc3sc(CO)cc32)cc1.Cl (configuration not stated)	0.7 mg/kg
780 nM	1100 nM	CCCc1cc2c(s1)CN(C)CC2c1ccc(F)cc1.Cl (configuration not stated)	13 mg/kg
> 10000 nM	3000 nM	Cl.c1ccc(C2CNCc3sccc32)cc1 (configuration not stated)	> 40 mg/kg
> 10000 nM	> 10000 nM	CCCCN1Cc2sccc2C(c2ccc(Cl)cc2)C1.Cl (configuration not stated)	> 40 mg/kg
